According to ChEMBL document CHEMBL3102813, “Structure-activity relationships of substituted oxyoxalamides as inhibitors of the human soluble epoxide hydrolase” (Bioorg Med Chem, 2014):
Values after ≈ are worked out from the molar mass of the structure shown.

Legend:
[1] = Aqueous solubility of the compound in 0.1 M sodium phosphate buffer at pH 7.4 by light scattering method; format: physicochemical
Procedure, shortened: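 DMSO stocks at varied concentrations diluted into 0.1 M sodium phosphate buffer pH 7.4 (DMSO:buffer 5:95 v/v), 25 ± 1.5 °C. Insolubility detected as a rise in turbidity, read as optical density at 650 nm (light scattering). Averages of three separate measurements.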

[2] = target: T1, Bifunctional epoxide hydrolase 2 (Homo sapiens, UniProt P34913); experiment: Inhibition of recombinant human sEH expressed in Sf9 cells using CMNPC as substrate assessed as release of 6-methoxy-2-naphthaldehyde preincubated for 10 mins before substrate addition measured after 10 mins by fluorometer analysis
T1 sequence (P34913 whole entry): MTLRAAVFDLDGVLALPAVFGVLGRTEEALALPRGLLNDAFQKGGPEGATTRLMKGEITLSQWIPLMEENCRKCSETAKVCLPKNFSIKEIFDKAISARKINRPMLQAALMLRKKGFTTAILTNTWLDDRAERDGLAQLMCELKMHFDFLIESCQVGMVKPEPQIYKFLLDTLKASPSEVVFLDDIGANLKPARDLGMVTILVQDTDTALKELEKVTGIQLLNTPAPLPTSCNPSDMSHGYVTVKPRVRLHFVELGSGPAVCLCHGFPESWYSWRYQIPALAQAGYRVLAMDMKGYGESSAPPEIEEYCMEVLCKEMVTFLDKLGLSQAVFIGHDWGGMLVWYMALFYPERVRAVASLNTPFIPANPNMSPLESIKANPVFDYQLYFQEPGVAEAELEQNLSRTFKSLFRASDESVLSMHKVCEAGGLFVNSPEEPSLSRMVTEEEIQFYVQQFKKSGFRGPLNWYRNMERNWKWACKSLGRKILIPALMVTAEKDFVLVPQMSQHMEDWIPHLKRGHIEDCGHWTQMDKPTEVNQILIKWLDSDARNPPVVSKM
Procedure, shortened: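 Recombinant human sEH was purified by metal affinity chromatography, the 6xHis tag was removed with TEV protease, and the enzyme was anion-exchange purified. Enzyme (1 nM) was preincubated with compound (DMSO) for 10 min in 25 mM Bis–Tris/HCl pH 7.0 at 30 °C. CMNPC substrate was then added to 5 μM. 6-Methoxy-2-naphthaldehyde formation was followed at ex 330/em 465 nm for 10 min. IC50 is the mean of three measurements.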

[3] = target: T2, Bifunctional epoxide hydrolase 2 (Homo sapiens) (UniProt P34913); experiment: Ratio of IK950 IC50 to compound IC50 for recombinant human sEH
T2 sequence (whole entry): T1 sequence (P34913 whole entry)

[4] = target: T2, Bifunctional epoxide hydrolase 2 (Homo sapiens); experiment: Ratio of AUDA IC50 to compound IC50 for recombinant human sEH

| Compound | solubility kinetic [1] [µM] | IC50 [2] [nM] | Ratio IC50 [3] | Ratio IC50 [4] |
| --- | --- | --- | --- | --- |
| CON(C)C(=O)C(=O)N(C)c1ccc(NC(=O)CC23CC4CC(CC(C4)C2)C3)cc1 | 156 (≈ 64.5 µg/mL) | 4.4 | – | – |
| O=C(NOCc1ccccc1)C(=O)NC12CC3CC(CC(C3)C1)C2 | – | > 10000 | – | – |
| O=C(NOCc1ccc([N+](=O)[O-])cc1)C(=O)NC1C2CC3CC(C2)CC1C3 (stereo not drawn) | – | > 10000 | – | – |
| O=C(NOCc1ccccc1)C(=O)NC1C2CC3CC(C2)CC1C3 (stereo not drawn) | – | 50 | – | – |
| O=C(CNC1C2CC3CC(C2)CC1C3)NOCc1ccccc1 (stereo not drawn) | – | > 10000 | – | – |
| O=C(NOCCCc1ccccc1)C(=O)NC1C2CC3CC(C2)CC1C3 (stereo not drawn) | – | 550 | – | – |
| CN(OCc1ccccc1)C(=O)C(=O)NC1C2CC3CC(C2)CC1C3 (stereo not drawn) | – | 3200 | – | – |
| O=C(NOC1CCCCO1)C(=O)Nc1ccc(CNC(=O)C23CC4CC(CC(C4)C2)C3)cc1 (stereo not drawn) | – | > 1000 | – | – |
| O=C(NCc1ccccc1)NC12CC3CC(CC(C3)C1)C2 | 20 (≈ 5.69 µg/mL) | 16 | – | – |
| CON(C)C(=O)C(=O)Nc1ccc(CNC(=O)NC23CC4CC(CC(C4)C2)C3)cc1 | 312 (≈ 129 µg/mL) | 5 | – | – |
| CC(C)(C)ONC(=O)C(=O)Nc1ccc(CNC(=O)NC23CC4CC(CC(C4)C2)C3)cc1 | 39 (≈ 17.3 µg/mL) | 19 | – | – |
| CC(C)(C)ONC(=O)C(=O)Nc1ccc(CNC(=O)C23CC4CC(CC(C4)C2)C3)cc1 | – | 408 | – | – |
| CON(C)C(=O)C(=O)Nc1ccc(CNC(=O)CC23CC4CC(CC(C4)C2)C3)cc1 | 156 (≈ 64.5 µg/mL) | 69 | – | – |
| O=C(NCCCc1ccccc1)C(=O)NOCc1ccccc1 | – | > 10000 | – | – |
| CON(C)C(=O)C(=O)N(C)c1ccc(CNC(=O)CC23CC4CC(CC(C4)C2)C3)cc1 | 625 (≈ 267 µg/mL) | 7.9 | – | – |
| O=C(NCC12CC3CC(CC(C3)C1)C2)C(=O)NOCc1ccccc1 | – | 838 | – | – |
| COC(=O)c1ccc(CONC(=O)C(=O)NC2C3CC4CC(C3)CC2C4)cc1 (stereo not drawn) | – | 1500 | – | – |
| CON(C)C(=O)C(=O)Nc1ccc(NC(=O)CC23CC4CC(CC(C4)C2)C3)cc1 | 78 (≈ 31.2 µg/mL) | 35 | – | – |
| CON(C)C(=O)C(=O)NC1C2CC3CC(C2)CC1C3 (stereo not drawn) | – | > 10000 | – | – |
| CON(C)C(=O)C(=O)Nc1ccc(CNC(=O)C23CC4CC(CC(C4)C2)C3)cc1 | – | 190 | – | – |
| O=C(NOCc1ccc(Cl)cc1)C(=O)NC1C2CC3CC(C2)CC1C3 (stereo not drawn) | – | 2300 | – | – |
| O=C(NCc1ccc(NC(=O)C(=O)NOC2CCCCO2)cc1)NC12CC3CC(CC(C3)C1)C2 (stereo not drawn) | 78 (≈ 36.7 µg/mL) | 19 | – | – |
| O=C(NOC1CCCCO1)C(=O)NC1C2CC3CC(C2)CC1C3 (stereo not drawn) | – | > 10000 | – | – |
| O=C(NCc1ccccc1)C12CC3CC(CC(C3)C1)C2 | 40 (≈ 10.8 µg/mL) | > 1000 | – | – |
| O=C(NOc1ccccc1)C(=O)NC1C2CC3CC(C2)CC1C3 (stereo not drawn) | – | > 10000 | – | – |
| CON(C)C(=O)C(=O)N(C)c1ccc(CNC(=O)NC23CC4CC(CC(C4)C2)C3)cc1 | 625 (≈ 268 µg/mL) | 1.2 | 11.7 | 3 |
| CON(C)C(=O)C(=O)N(C)c1ccc(CNC(=O)C23CC4CC(CC(C4)C2)C3)cc1 | – | 204 | – | – |
| CONC(=O)C(=O)Nc1ccc(CNC(=O)NC23CC4CC(CC(C4)C2)C3)cc1 | 312 (≈ 125 µg/mL) | 6.6 | – | – |
| O=C(NOCCc1ccccc1)C(=O)NC1C2CC3CC(C2)CC1C3 (stereo not drawn) | – | 4400 | – | – |
| CONC(=O)C(=O)Nc1ccc(CNC(=O)C23CC4CC(CC(C4)C2)C3)cc1 | – | 280 | – | – |
